Measurements taken from ChEMBL document CHEMBL1143889, “N-Phenyl and N-phenylalkyl-maleimides acting against Candida spp.: time-to-kill, stability, interaction with maleamic acids” (2008).
Values after ≈ are worked out from the molar mass of the structure shown. Active and inactive are the calls of the source. The rule behind the calls is not given here.

Key:
Pichia kudriavzevii = test: Antifungal activity against Candida krusei C 117-2000 after 48 hrs by CLSI M27-A2 method; format: functional
In short: (§1)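 Broth microdilution per CLSI M27-A2 in RPMI-1640, with twofold dilutions giving final 250–0.98 µg/mL. The inoculum was modified to 1–5 × 10⁴ CFU/mL instead of 1–5 × 10³, with ketoconazole and amphotericin B as positive controls. MIC was the lowest concentration giving total growth inhibition, read visually. Strains were grown on Sabouraud-chloramphenicol agar for 24 h at 37 °C.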

Clavispora lusitaniae = test: Antifungal activity against Candida lusitaniae C 131-2000 after 48 hrs by CLSI M27-A2 method; format: functional; in short: as §1
Candida tropicalis = test: Antifungal activity against Candida tropicalis C 137-1997 after 48 hrs by CLSI M27-A2 method; format: functional; in short: as §1
Candida albicans [1] = test: Antifungal activity against Candida albicans C 126-2000 after 48 hrs by CLSI M27-A2 method; format: functional; in short: as §1
Candida albicans [2] = test: Antifungal activity against Candida albicans C 125-2000 after 48 hrs by CLSI M27-A2 method; format: functional; in short: as §1
Candida albicans [3] = test: Antifungal activity against Candida albicans C 130-2000 after 48 hrs by CLSI M27-A2 method; format: functional; in short: as §1
Kluyveromyces marxianus = test: Antifungal activity against Candida kefyr C 123-2000 after 48 hrs by CLSI M27-A2 method; format: functional; in short: as §1
Candida albicans [4] = test: Antifungal activity against Candida albicans C 128-2000 after 48 hrs by CLSI M27-A2 method; format: functional; in short: as §1
Candida albicans [5] = test: Antifungal activity against Candida albicans C 129-2000 after 48 hrs by CLSI M27-A2 method; format: functional; in short: as §1
Torulaspora delbrueckii = test: Antifungal activity against Candida coliculosa C 122-2000 after 48 hrs by CLSI M27-A2 method; format: functional; in short: as §1
Nakaseomyces glabratus = test: Antifungal activity against Candida glabrata C 115-2000 after 48 hrs by CLSI M27-A2 method; format: functional; in short: as §1
Candida albicans [6] = test: Antifungal activity against Candida albicans C 127-2000 after 48 hrs by CLSI M27-A2 method; format: functional; in short: as §1
Candida parapsilosis = test: Antifungal activity against Candida parapsilosis C 124-2000 after 48 hrs by CLSI M27-A2 method; format: functional; details: Lodderomyces parapsilosis; in short: as §1
Candida albicans [7] = test: Antifungal activity against Candida albicans ATCC 10231 after 48 hrs by CLSI M27-A2 method; format: functional; details: ATCC 10231, 48 h; in short: as §1
Candida albicans [8] = test: Antifungal activity against Candida albicans ATCC 10231 pre-incubated for 2 days analysed after 24 hrs by CLSI M27-A2 method; format: functional
In short: (§2)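 Twofold maleimide dilutions (1000–0.98 µg/mL) in complete M27-A2 medium without inoculum were held at 37 °C, with one plate row filled on each of 7 consecutive days to give 0–7 days of pre-incubation. All wells were then inoculated with C. albicans ATCC 10231 at 1–5 × 10⁴ CFU/mL and incubated for 24 h at 37 °C. MIC was read per row, in duplicate.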

Candida albicans [9] = test: Antifungal activity against Candida albicans ATCC 10231 pre-incubated for 1 day analysed after 24 hrs by CLSI M27-A2 method; format: functional; in short: as §2
Candida albicans [10] = test: Antifungal activity against Candida albicans ATCC 10231 pre-incubated for 4 days analysed after 24 hrs by CLSI M27-A2 method; format: functional; in short: as §2
Candida albicans [11] = test: Antifungal activity against Candida albicans ATCC 10231 pre-incubated for 3 days analysed after 24 hrs by CLSI M27-A2 method; format: functional; in short: as §2
Candida albicans [12] = test: Antifungal activity against Candida albicans ATCC 10231 preincubated for 7 days analysed after 24 hrs by CLSI M27-A2 method; format: functional; in short: as §2
Candida albicans [13] = test: Antifungal activity against Candida albicans ATCC 10231 within 90 mins by time-to-kill study; format: functional, organism-based
In short: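 C. albicans ATCC 10231 (2–2.5 × 10⁴ CFU/mL) in 5 mL RPMI-1640 was exposed to 1× MFC of compound at 37 °C with agitation. 10 µL samples taken at 0, 30, 60, 90 and 120 min, and at 4, 8, 12 and 24 h, were plated on drug-free SDA and colonies counted after 24–48 h at 37 °C. Run in duplicate.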

Candida albicans [14] = test: Antifungal activity against Candida albicans ATCC 10231 after 24 hrs by CLSI M27-A2 method; format: functional; details: ATCC 10231, 24 h; in short: as §1
Candida albicans [15] = test: Antifungal activity against Candida albicans ATCC 10231 pre-incubated for 5 days analysed after 24 hrs by CLSI M27-A2 method; format: functional; in short: as §2
Candida albicans [16] = test: Antifungal activity against Candida albicans ATCC 10231 pre-incubated for 6 days analysed after 24 hrs by CLSI M27-A2 method; format: functional; in short: as §2

Row | Structure (SMILES) | MIC (Pichia kudriavzevii) | MIC (Clavispora lusitaniae) | MIC (Candida tropicalis) | MIC (Candida albicans [1]) | MIC (Candida albicans [2]) | MIC (Candida albicans [3]) | MIC (Kluyveromyces marxianus) | MIC (Candida albicans [4]) | MIC (Candida albicans [5]) | MIC (Torulaspora delbrueckii) | MIC (Nakaseomyces glabratus) | MIC (Candida albicans [6]) | MIC (Candida parapsilosis) | MIC (Candida albicans [7]) | MIC (Candida albicans [8]) | MIC (Candida albicans [9]) | MFC (Pichia kudriavzevii) | MIC (Candida albicans [10]) | MFC (Clavispora lusitaniae) | MFC (Candida tropicalis) | also measured
1 | O=C(O)/C=C\C(=O)NCCc1ccccc1 | > 250 µg/mL | > 250 µg/mL | > 250 µg/mL | > 250 µg/mL | > 250 µg/mL | > 250 µg/mL | > 250 µg/mL | > 250 µg/mL | > 250 µg/mL | > 250 µg/mL | > 250 µg/mL | > 250 µg/mL | > 250 µg/mL | > 250 µg/mL |  |  |  |  |  |  | 
2 | O=C(O)/C=C\C(=O)NCCCc1ccccc1 | > 250 µg/mL | > 250 µg/mL | > 250 µg/mL | > 250 µg/mL | > 250 µg/mL | > 250 µg/mL | > 250 µg/mL | > 250 µg/mL | > 250 µg/mL | > 250 µg/mL | > 250 µg/mL | > 250 µg/mL | > 250 µg/mL | > 250 µg/mL |  |  |  |  |  |  | 
3 | O=C(O)/C=C\C(=O)NCc1ccccc1 | > 250 µg/mL | > 250 µg/mL | > 250 µg/mL | > 250 µg/mL | > 250 µg/mL | > 250 µg/mL | > 250 µg/mL | > 250 µg/mL | > 250 µg/mL | > 250 µg/mL | > 250 µg/mL | > 250 µg/mL | > 250 µg/mL | > 250 µg/mL |  |  |  |  |  |  | 
4 | O=C1C=CC(=O)N1c1ccccc1 | 1.95 µg/mL (≈ 11.3 µM) | 3.9 µg/mL (≈ 22.5 µM) | 7.81 µg/mL (≈ 45.1 µM) | 0.97 µg/mL (≈ 5.6 µM) | 0.48 µg/mL (≈ 2.77 µM) | 0.48 µg/mL (≈ 2.77 µM) | 1.95 µg/mL (≈ 11.3 µM) | 0.97 µg/mL (≈ 5.6 µM) | 0.48 µg/mL (≈ 2.77 µM) | 1.95 µg/mL (≈ 11.3 µM) | 1.95 µg/mL (≈ 11.3 µM) | 0.97 µg/mL (≈ 5.6 µM) | 1.95 µg/mL (≈ 11.3 µM) | 3.9 µg/mL (≈ 22.5 µM) | 3.9 µg/mL (≈ 22.5 µM) | 3.9 µg/mL (≈ 22.5 µM) | 1.95 µg/mL (≈ 11.3 µM) | 15.8 µg/mL (≈ 91 µM) | 7.8 µg/mL (≈ 45 µM) | 15.8 µg/mL (≈ 91 µM) | MFC (Candida albicans [1]): 3.9 µg/mL (≈ 22.5 µM); MFC (Candida albicans [2]): 1.95 µg/mL (≈ 11.3 µM); MFC (Candida albicans [3]): 1.95 µg/mL (≈ 11.3 µM); MFC (Kluyveromyces marxianus): 3.9 µg/mL (≈ 22.5 µM); MIC (Candida albicans [11]): 7.8 µg/mL (≈ 45 µM); MFC (Candida albicans [4]): 3.9 µg/mL (≈ 22.5 µM); MFC (Candida albicans [5]): 1.95 µg/mL (≈ 11.3 µM); MFC (Torulaspora delbrueckii): 3.9 µg/mL (≈ 22.5 µM); MIC (Candida albicans [12]): 500 µg/mL (≈ 2890 µM); Activity (Candida albicans [13]): Active; MFC (Nakaseomyces glabratus): 3.9 µg/mL (≈ 22.5 µM); MIC (Candida albicans [14]): 3.9 µg/mL (≈ 22.5 µM); MIC (Candida albicans [15]): 62.5 µg/mL (≈ 361 µM); MFC (Candida albicans [6]): 1.95 µg/mL (≈ 11.3 µM); MFC (Candida parapsilosis): 3.9 µg/mL (≈ 22.5 µM); MIC (Candida albicans [16]): 125 µg/mL (≈ 722 µM); MFC (Candida albicans [7]): 7.8 µg/mL (≈ 45 µM)
5 | O=C1C=CC(=O)N1CCCCc1ccccc1 | 7.8 µg/mL (≈ 34 µM) | 3.9 µg/mL (≈ 17 µM) | 15.8 µg/mL (≈ 68.7 µM) | 0.97 µg/mL (≈ 4.23 µM) | 0.97 µg/mL (≈ 4.23 µM) | 1.95 µg/mL (≈ 8.5 µM) | 1.95 µg/mL (≈ 8.5 µM) | 0.97 µg/mL (≈ 4.23 µM) | 0.97 µg/mL (≈ 4.23 µM) | 3.9 µg/mL (≈ 17 µM) | 1.95 µg/mL (≈ 8.5 µM) | 1.95 µg/mL (≈ 8.5 µM) | 1.95 µg/mL (≈ 8.5 µM) | 3.9 µg/mL (≈ 17 µM) | 3.9 µg/mL (≈ 17 µM) | 3.9 µg/mL (≈ 17 µM) | 15.8 µg/mL (≈ 68.7 µM) | 31.2 µg/mL (≈ 136 µM) | 3.9 µg/mL (≈ 17 µM) | 32.2 µg/mL (≈ 141 µM) | MFC (Candida albicans [1]): 1.95 µg/mL (≈ 8.5 µM); MFC (Candida albicans [2]): 1.95 µg/mL (≈ 8.5 µM); MFC (Candida albicans [3]): 3.9 µg/mL (≈ 17 µM); MFC (Kluyveromyces marxianus): 7.81 µg/mL (≈ 34.1 µM); MIC (Candida albicans [11]): 15.8 µg/mL (≈ 68.7 µM); MFC (Candida albicans [4]): 1.95 µg/mL (≈ 8.5 µM); MFC (Candida albicans [5]): 1.95 µg/mL (≈ 8.5 µM); MFC (Torulaspora delbrueckii): 3.9 µg/mL (≈ 17 µM); MIC (Candida albicans [12]): 1000 µg/mL (≈ 4360 µM); Activity (Candida albicans [13]): Active; MFC (Nakaseomyces glabratus): 3.9 µg/mL (≈ 17 µM); MIC (Candida albicans [14]): 3.9 µg/mL (≈ 17 µM); MIC (Candida albicans [15]): 125 µg/mL (≈ 545 µM); MFC (Candida albicans [6]): 3.9 µg/mL (≈ 17 µM); MFC (Candida parapsilosis): 7.8 µg/mL (≈ 34 µM); MIC (Candida albicans [16]): 250 µg/mL (≈ 1090 µM); MFC (Candida albicans [7]): 7.8 µg/mL (≈ 34 µM)
6 | O=C(O)/C=C\C(=O)Nc1ccccc1 | > 250 µg/mL | > 250 µg/mL | > 250 µg/mL | > 250 µg/mL | > 250 µg/mL | > 250 µg/mL | > 250 µg/mL | > 250 µg/mL | > 250 µg/mL | > 250 µg/mL | > 250 µg/mL | > 250 µg/mL | > 250 µg/mL | > 250 µg/mL |  |  |  |  |  |  | 
